WT yeast gro inh: growth inhibition of WT yeast, mitochondrial fusion screen. mitochondrial fusion phenotypic screen, WT strain. 2.1% of 190,000 active. inhibition, % at 10 µM; in the data active = inhibition above about 58%; tested in S. cerevisiae
Lmaj promast: inhibitors of Leishmania major promastigote growth. Leishmania major promastigotes, resazurin fluorescence viability. inhibition, % at 10 µM. 9% of 200,000 active; in the data active = inhibition above about 50%;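 note: promastigotes grown with compound for 44 hours at 28 °C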
PMI activator: activators of human phosphomannose isomerase | 0.005% of 190,000 active | purified human PMI, coupled resazurin fluorescence, 20 min; active compounds read high; 1 = vehicle control, 0 substrate-free wells | P34949 | activation factor at 20 µM;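 active = activation factor of 2 or more at 20 µM, relative to plate controls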
PMI act hi M6P: increases human PMI activity with near-saturating mannose 6-phosphate; P34949; coupled PMI enzyme assay, resazurin fluorescence, 20 min; active compounds read high; 1 = untreated enzyme, 0 = substrate-free blank; activation factor at 20 µM; 0.34% of 190,000 active;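 active = activation factor of 2 or more at 20 µM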
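Material: human phosphomannose isomerase with PGI, G6PDH, diaphorase coupling enzymes; amount: PMI at 15 ng/mL final; also added: Mannose-6-phosphate 1.0 mM (near-saturating) plus 0.22 mM NADP+; incubation: enzyme reaction with compound 20 min at room temperature; signal: resorufin fluorescence (Ex 544/Em 590 nm) from resazurin via diaphorase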
Rad51 HR inh: Rad51 (human) homologous recombination inhibition; inhibition, % at 10 µM; Q06609; 0.085% of 200,000 active; hRad51 DNA strand exchange, fluorescence dequenching; AID 1385;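 active = inhibition above 40% at the single screening dose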;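 note: 0% = DMSO control wells and 100% = blanks with heterologous ssDNA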
Target sequence (Q06609 whole entry, looked up): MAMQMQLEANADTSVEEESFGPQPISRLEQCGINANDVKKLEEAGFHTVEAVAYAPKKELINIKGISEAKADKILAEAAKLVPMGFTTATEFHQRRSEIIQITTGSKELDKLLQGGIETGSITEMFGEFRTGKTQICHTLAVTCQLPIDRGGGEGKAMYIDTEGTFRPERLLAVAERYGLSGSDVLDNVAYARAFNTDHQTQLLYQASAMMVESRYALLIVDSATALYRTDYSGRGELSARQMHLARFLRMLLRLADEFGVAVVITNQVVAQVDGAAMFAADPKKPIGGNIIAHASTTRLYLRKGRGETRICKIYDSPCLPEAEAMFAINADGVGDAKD
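Assay system: Human Rad51 nucleoprotein filaments preassembled on unlabelled ssDNA | Reagent: Donor/quencher-labelled 47-bp dsDNA substrate | Doses: One concentration, 10 µM final | Times: 37 °C 15-min filament assembly, 30-min compound preincubation, 15-min exchange | Technique: Fluorescein emission 520 nm, excitation 485 nm | Benchmarks: Plate control and blank wells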
m-calpain inh: calpain II (pig) inhibition. 0.37% of 220,000 active. inhibition, % at 16 µM. purified calpain II, fluorogenic peptide substrate, 30 min. AID 1236;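 active = inhibition above about 50%, limit read from the data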
An asterisk follows results filed as active. Only some compounds are listed: those with a hit (about 9.8% of all), similar ones and a draw of the others.

What do the screens show for `CSCCC1Nc2ccc(S(=O)(=O)N3CCOCC3)cc2NC1=O` (stereo not drawn)?
WT yeast gro inh: 3; Lmaj promast: -6; PMI activator: 1.9; PMI act hi M6P: 2.6*; Rad51 HR inh: -12; m-calpain inh: 25

Results for COc1ccc(NC(=O)O/N=C2/CCCc3ccc(OC)cc32)cc1 ?
WT yeast gro inh: 15; Lmaj promast: 8; PMI activator: 0.9; PMI act hi M6P: 0.8; Rad51 HR inh: 0; m-calpain inh: 15

What do the screens show for `O=C(NCC(c1cccnc1)N1CCN(c2ccccc2)CC1)OCc1ccccc1` (stereo not drawn)?
WT yeast gro inh: 11; Lmaj promast: 96*; PMI activator: 1; PMI act hi M6P: 1; Rad51 HR inh: -6; m-calpain inh: -11

How did Cc1nc(Nc2cccc(C(C)O)c2)c2nnn(Cc3ccc(F)cc3)c2n1 (stereo not drawn) do in these assays?
WT yeast gro inh: 1; Lmaj promast: 26; Rad51 HR inh: 6; m-calpain inh: 6

How did CCCOc1ccc(C(=O)NNC(=S)NC(C)=O)cc1 do in these assays?
WT yeast gro inh: 14; Lmaj promast: 97*; PMI activator: 0.9; PMI act hi M6P: 0.9; Rad51 HR inh: 3; m-calpain inh: 19

What do the screens show for `O=C(Nc1ccccc1)C12CC3CC(C1)CC(n1cnc([N+](=O)[O-])n1)(C3)C2`?
WT yeast gro inh: 4; Lmaj promast: 72*; PMI activator: 1; PMI act hi M6P: 1; Rad51 HR inh: 1; m-calpain inh: -6

Results for CC1CCc2c(sc(NC(=O)CCCn3cnc([N+](=O)[O-])n3)c2C(N)=O)C1 (stereo not drawn) ?
WT yeast gro inh: -12; Lmaj promast: 92*; PMI activator: 1; PMI act hi M6P: 1; Rad51 HR inh: -3; m-calpain inh: 1

Results for CNc1nc(N)nc(-c2cc(Cl)ccc2OC)n1 ?
WT yeast gro inh: -7; Lmaj promast: 7; PMI activator: 1; PMI act hi M6P: 1; Rad51 HR inh: 22; m-calpain inh: -8

What do the screens show for `COc1ccccc1Nc1nnc(SCc2nnc(-c3cc(OC)c(OC)c(OC)c3)o2)s1`?
WT yeast gro inh: 19; Lmaj promast: 21; PMI activator: 0.9; PMI act hi M6P: 0.9; Rad51 HR inh: 24; m-calpain inh: 8

Results for O=C(O)CC[C@@H](C(=O)O)N1C(=O)c2ccccc2C1=O ?
Rad51 HR inh: -5; m-calpain inh: -16

Results for O=[N+]([O-])c1ccc(C2CCCC/C2=N/OCc2ccc(F)cc2)c([N+](=O)[O-])c1 (stereo not drawn) ?
WT yeast gro inh: 14; Lmaj promast: 54*; PMI activator: 1.1; PMI act hi M6P: 1; Rad51 HR inh: 4; m-calpain inh: 37

How did CCOC(=O)c1c(-c2ccccc2)nc2cc(C)ccn12 do in these assays?
WT yeast gro inh: 27; Lmaj promast: 26; PMI activator: 1; PMI act hi M6P: 0.9; Rad51 HR inh: -3; m-calpain inh: -23

How did O=C(c1cc2sccc2n1Cc1ccc(F)cc1)N1CCN(c2nc3ccccc3s2)CC1 do in these assays?
WT yeast gro inh: 14; Lmaj promast: 84*; PMI activator: 1.1; PMI act hi M6P: 1.1; Rad51 HR inh: 6; m-calpain inh: -83

How did O=C(/C=C/c1ccco1)Nc1ccccc1N1CCCCC1 do in these assays?
WT yeast gro inh: 70*; Lmaj promast: 18; PMI activator: 0.9; PMI act hi M6P: 0.8; Rad51 HR inh: -3; m-calpain inh: 28

What do the screens show for `CC1=NN(c2ccc(Br)cc2)C(=O)/C1=C/c1cccs1`?
WT yeast gro inh: -19; Lmaj promast: 7; PMI activator: 0.9; PMI act hi M6P: 0.8; Rad51 HR inh: -3

What do the screens show for `Cc1ccc2sc(NNC(=O)C3COc4ccccc4O3)nc2c1C` (stereo not drawn)?
WT yeast gro inh: 67*; Lmaj promast: 45; PMI activator: 1.2; PMI act hi M6P: 1.2; m-calpain inh: 2

How did CCc1cc2c(cc3c(=O)n(CC(=O)NCCCN(CC)CC)nc(CC)n32)s1 do in these assays?
WT yeast gro inh: 14; Lmaj promast: 92*; PMI activator: 0.9; PMI act hi M6P: 1; Rad51 HR inh: 5; m-calpain inh: -5

How did O=S(=O)(c1ccc(F)cc1)N(CCO)CC(O)Cn1c2ccccc2c2ccccc21 (stereo not drawn) do in these assays?
WT yeast gro inh: 27; Lmaj promast: 25; PMI activator: 0.9; PMI act hi M6P: 1; Rad51 HR inh: -3; m-calpain inh: -6

Results for Cc1ccc(-c2noc(CCC(=O)NCCc3ccccc3Cl)n2)cc1 ?
WT yeast gro inh: 23; Lmaj promast: 0; PMI activator: 0.9; PMI act hi M6P: 0.9; Rad51 HR inh: -2; m-calpain inh: 15

Results for O=C(Nc1cccc(NC(=O)C2CCCO2)c1)c1ccco1 (stereo not drawn) ?
WT yeast gro inh: -22; Lmaj promast: -4; PMI activator: 0.9; PMI act hi M6P: 0.9; Rad51 HR inh: 4; m-calpain inh: -2

What do the screens show for `CCCN(CCC)C(=O)Cn1c(=O)c2sccc2n2c(=S)sc(-c3ccccc3)c12`?
WT yeast gro inh: -8; Lmaj promast: -7; PMI activator: 0.8; PMI act hi M6P: 1; m-calpain inh: 18

Results for Cc1cccc(C)c1NC(=O)c1sc(Cl)nc1C ?
WT yeast gro inh: -9; Lmaj promast: -4; PMI activator: 1; PMI act hi M6P: 1; m-calpain inh: -2

Results for CC1=CC=CC2=NC(=O)CC(C)(C(=O)N(CC(=O)NC3CCCC3)c3ccccc3C)N12 (stereo not drawn) ?
WT yeast gro inh: 8; Lmaj promast: 80*; PMI activator: 0.9; PMI act hi M6P: 1; Rad51 HR inh: -2; m-calpain inh: inactive

How did O=C(N/N=C/c1ccncc1)NC12CC3CC(CC(C3)C1)C2 do in these assays?
m-calpain inh: 27

What do the screens show for `Cn1c(Cc2ccccc2)nnc1SCC(=O)c1ccc(Br)s1`?
WT yeast gro inh: 63*; Lmaj promast: 12; PMI activator: 1; PMI act hi M6P: 1.3; Rad51 HR inh: -5; m-calpain inh: 0

Results for CCC1=NN2C(=N)/C(=C\c3ccc(SCc4ccco4)o3)C(=O)N=C2S1 ?
WT yeast gro inh: 26; Lmaj promast: -4; PMI activator: 1.1; PMI act hi M6P: 1.4; Rad51 HR inh: -83; m-calpain inh: -36

What do the screens show for `COC(=O)c1cccn(CC(=O)c2ccc(Cl)cc2Cl)c1=O`?
WT yeast gro inh: -11; Lmaj promast: -1; PMI activator: 1; PMI act hi M6P: 0.9; Rad51 HR inh: 3; m-calpain inh: 1

What do the screens show for `CC(C)c1ccc(-c2nn(-c3ccccc3)cc2C2C(C#N)=C(N)OC3=C2C(=O)CC(C)(C)C3)cc1` (stereo not drawn)?
WT yeast gro inh: 49; Lmaj promast: 77*; PMI activator: 0.8; PMI act hi M6P: 0.9; Rad51 HR inh: 5; m-calpain inh: -129

What do the screens show for `O=[N+]([O-])c1ccccc1/C=C/C=N/n1c(-c2ccccc2F)n[nH]c1=S`?
Rad51 HR inh: 5; m-calpain inh: 20

Assay outcomes (PubChem BioAssay)
